# Where “and” joins values, the source holds several entries; their conditions need not be identical. Equal entries are not always repeated.
# How the values were obtained:
# Rattus norvegicus [1] = species on record: Rattus norvegicus; test: Radioactivity distribution in lung of normal fischer rat after injection of [18F]-fluoro-2-methyl-2-(methylamino)propanoic acid after 5 min.; type: ADME, organism-based; conditions: in vivo
# Method in brief: (§1)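 Male Fischer 344 rats (200–250 g), fed ad libitum, anesthetized with intramuscular ketamine:xylazine (1:1, 0.1 mL/100 g). About 85 μCi tracer in 0.3 mL sterile water was given by tail-vein catheter. Groups of four were killed at 5, 30, 60 or 120 min. Tissues were weighed and gamma-counted against dose standards, decay-corrected, and expressed as %ID/g (mean ± standard error).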
# Rattus norvegicus [2] = species on record: Rattus norvegicus; test: Radioactivity distribution in lung of normal fischer rat after injection of [18F]-fluoro-2-methyl-2-(methylamino)propanoic acid after 60 min.; type: ADME, organism-based; conditions: in vivo, 1 h; method in brief: as §1
# Rattus norvegicus [3] = species on record: Rattus norvegicus; test: Radioactivity distribution in pancreas of normal fischer rat after injection of [18F]-fluoro-2-methyl-2-(methylamino)propanoic acid after 5 min.; type: ADME, organism-based; conditions: in vivo; method in brief: as §1
# Rattus norvegicus [4] = species on record: Rattus norvegicus; test: Radioactivity distribution in pancreas of normal fischer rat after injection of [18F]-fluoro-2-methyl-2-(methylamino)propanoic acid after 60 min.; type: ADME, organism-based; conditions: in vivo, 1 h; method in brief: as §1
# Rattus norvegicus [5] = species on record: Rattus norvegicus; test: Radioactivity distribution in muscle of normal fischer rat after injection of [18F]-fluoro-2-methyl-2-(methylamino)propanoic acid after 5 min.; type: ADME, organism-based, Muscle tissue; conditions: in vivo; method in brief: as §1
# Rattus norvegicus [6] = species on record: Rattus norvegicus; test: Radioactivity distribution in muscle of normal fischer rat after injection of [18F]-fluoro-2-methyl-2-(methylamino)propanoic acid after 60 min.; type: ADME, organism-based, Muscle tissue; conditions: in vivo, 1 h; method in brief: as §1
# Rattus norvegicus [7] = species on record: Rattus norvegicus; test: Radioactivity distribution in brain of normal fischer rat after injection of [18F]-fluoro-2-methyl-2-(methylamino)propanoic acid after 120 min.; type: ADME, organism-based; conditions: in vivo, 2 h
# Method in brief: (§2)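 Normal male Fischer 344 rats (200–250 g), anesthetized with i.m. ketamine:xylazine (1:1), got ~85 μCi of tracer in 0.3 mL sterile water i.v. via tail-vein catheter. Groups of four were killed at 5, 30, 60 or 120 min. Tissues were weighed and gamma-counted against dose standards, and counts were decay-corrected to %ID/g. Results are mean ± standard error (n = 4), compared by one-way ANOVA.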
# Rattus norvegicus [8] = species on record: Rattus norvegicus; test: Radioactivity distribution in heart of normal fischer rat after injection of [18F]-fluoro-2-methyl-2-(methylamino)propanoic acid after 120 min.; type: ADME, organism-based; conditions: in vivo, 2 h; method in brief: as §2
# Rattus norvegicus [9] = species on record: Rattus norvegicus; test: Radioactivity distribution in heart of normal fischer rat after injection of [18F]-fluoro-2-methyl-2-(methylamino)propanoic acid after 30 min.; type: ADME, organism-based; conditions: in vivo, 0.5 h; method in brief: as §2
# Rattus norvegicus [10] = species on record: Rattus norvegicus; test: Radioactivity distribution in heart of normal fischer rat after injection of [18F]-fluoro-2-methyl-2-(methylamino)propanoic acid after 5 min.; type: ADME, organism-based; conditions: in vivo; method in brief: as §2
# Rattus norvegicus [11] = species on record: Rattus norvegicus; test: Radioactivity distribution in heart of normal fischer rat after injection of [18F]-fluoro-2-methyl-2-(methylamino)propanoic acid after 60 min.; type: ADME, organism-based; conditions: in vivo, 1 h; method in brief: as §2
# Rattus norvegicus [12] = species on record: Rattus norvegicus; test: Radioactivity distribution in bone of normal fischer rat after injection of [18F]-fluoro-2-methyl-2-(methylamino)propanoic acid after 120 min.; type: ADME, organism-based, Bone element; conditions: in vivo, 2 h; method in brief: as §2
# Rattus norvegicus [13] = species on record: Rattus norvegicus; test: Radioactivity distribution in bone of normal fischer rat after injection of [18F]-fluoro-2-methyl-2-(methylamino)propanoic acid after 30 min.; type: ADME, organism-based, Bone element; conditions: in vivo, 0.5 h; method in brief: as §2
# Rattus norvegicus [14] = species on record: Rattus norvegicus; test: Radioactivity distribution in bone of normal fischer rat after injection of [18F]-fluoro-2-methyl-2-(methylamino)propanoic acid after 5 min.; type: ADME, organism-based, Bone element; conditions: in vivo; method in brief: as §2
# Rattus norvegicus [15] = species on record: Rattus norvegicus; test: Radioactivity distribution in bone of normal fischer rat after injection of [18F]-fluoro-2-methyl-2-(methylamino)propanoic acid after 60 min.; type: ADME, organism-based, Bone element; conditions: in vivo, 1 h; method in brief: as §2
# Rattus norvegicus [16] = species on record: Rattus norvegicus; test: Radioactivity distribution in liver of normal fischer rat after injection of [18F]-fluoro-2-methyl-2-(methylamino)propanoic acid after 120 min.; type: ADME, organism-based; conditions: in vivo, 2 h; method in brief: as §1
# Rattus norvegicus [17] = species on record: Rattus norvegicus; test: Radioactivity distribution in liver of normal fischer rat after injection of [18F]-fluoro-2-methyl-2-(methylamino)propanoic acid after 30 min.; type: ADME, organism-based; conditions: in vivo, 0.5 h; method in brief: as §1
# Rattus norvegicus [18] = species on record: Rattus norvegicus; test: Radioactivity distribution in liver of normal fischer rat after injection of [18F]-fluoro-2-methyl-2-(methylamino)propanoic acid after 5 min.; type: ADME, organism-based; conditions: in vivo; method in brief: as §1
# Rattus norvegicus [19] = species on record: Rattus norvegicus; test: Radioactivity distribution in liver of normal fischer rat after injection of [18F]-fluoro-2-methyl-2-(methylamino)propanoic acid after 60 min.; type: ADME, organism-based; conditions: in vivo, 1 h; method in brief: as §1
# Rattus norvegicus [20] = species on record: Rattus norvegicus; test: Radioactivity distribution in testis of normal fischer rat after injection of [18F]-fluoro-2-methyl-2-(methylamino)propanoic acid after 5 min.; type: ADME, organism-based; conditions: in vivo
# Method in brief: (§3)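 Male Fischer 344 rats (200–250 g), fed ad libitum, under intramuscular ketamine:xylazine anesthesia, got ~85 μCi radiotracer in 0.3 mL sterile water by tail-vein catheter. Groups of four were killed at 5, 30, 60 or 120 min. Dissected tissues were weighed and gamma-counted with dose standards. Counts were decay-corrected and given as %ID/g, mean ± standard error. Tissues were compared by one-way ANOVA.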
# Rattus norvegicus [21] = species on record: Rattus norvegicus; test: Radioactivity distribution in testis of normal fischer rat after injection of [18F]-fluoro-2-methyl-2-(methylamino)propanoic acid after 60 min.; type: ADME, organism-based; conditions: in vivo, 1 h; method in brief: as §3
# Rattus norvegicus [22] = species on record: Rattus norvegicus; test: Radioactivity distribution in tumor of tumor-bearing fischer rat after injection of [18F]-fluoro-2-methyl-2-(methylamino)propanoic acid after 5 min.; conditions: in vivo
# Rattus norvegicus [23] = species on record: Rattus norvegicus; test: Radioactivity distribution in tumor of tumor-bearing fischer rat after injection of [18F]-fluoro-2-methyl-2-(methylamino)propanoic acid after 60 min.; conditions: in vivo, 1 h
# Rattus norvegicus [24] = species on record: Rattus norvegicus; test: Radioactivity distribution in tumor of tumor-bearing fischer rat after injection of [18F]-fluoro-2-methyl-2-(methylamino)propanoic acid after 120 min.; conditions: in vivo, 2 h
structure (smiles),measurement,setting,value
CNC(C)(C[18F])C(=O)O.Cl (centres undefined),ID/g,Rattus norvegicus [1],0.53% and 0.61%
same,ID/g,Rattus norvegicus [2],0.38% and 0.26%
same,ID/g,Rattus norvegicus [3],2.73% and 2.95%
same,ID/g,Rattus norvegicus [4],3.24% and 2.42%
same,ID/g,Rattus norvegicus [5],0.16% and 0.22%
same,ID/g,Rattus norvegicus [6],0.15% and 0.19%
same,ID/g,Rattus norvegicus [7],0.03% and < 0.02%
same,ID/g,Rattus norvegicus [8],0.17% and 0.19%
same,ID/g,Rattus norvegicus [9],0.23%
same,ID/g,Rattus norvegicus [10],0.22% and 0.34%
same,ID/g,Rattus norvegicus [11],0.2% and 0.25%
same,ID/g,Rattus norvegicus [12],0.2% and 0.19%
same,ID/g,Rattus norvegicus [13],0.32%
same,ID/g,Rattus norvegicus [14],0.34% and 0.33%
same,ID/g,Rattus norvegicus [15],0.29% and 0.23%
same,ID/g,Rattus norvegicus [16],0.58% and 0.41%
same,ID/g,Rattus norvegicus [17],0.72%
same,ID/g,Rattus norvegicus [18],0.79% and 0.94%
same,ID/g,Rattus norvegicus [19],0.78% and 0.85%
same,ID/g,Rattus norvegicus [20],0.17% and 0.19%
same,ID/g,Rattus norvegicus [21],0.08%
same,ID/g,Rattus norvegicus [22],1.29%
same,ID/g,Rattus norvegicus [23],2.28%
same,ID/g,Rattus norvegicus [24],1.94%
